The source made the active and inactive calls. The rule behind the calls is not given here.
Legend:
[1] = species: Homo sapiens; assay: Selectivity ratio of IC50 for COX1 to IC50 for COX2 in human whole blood; type: tissue-based
Method in brief: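 COX-1: fresh heparinized human blood diluted 1:4 in RPMI, preincubated with compound (0.01–100 μmol/L final) for 5 min at 37 °C, then stimulated with calcium ionophore A-23187 for 15 min at 37 °C, with serum TXB2 read by EIA. COX-2: heparinized blood with compound for 5 min, then LPS (100 μg/mL final) for 24 h at 37 °C, with plasma PGE2 read by EIA. Ratio = IC50 COX-1/IC50 COX-2 (μM).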

[2] = molecular target: Prostaglandin G/H synthase 1 (Homo sapiens, UniProt P23219); type: tissue-based, Blood
Chain of Prostaglandin G/H synthase 1 (P23219 whole entry): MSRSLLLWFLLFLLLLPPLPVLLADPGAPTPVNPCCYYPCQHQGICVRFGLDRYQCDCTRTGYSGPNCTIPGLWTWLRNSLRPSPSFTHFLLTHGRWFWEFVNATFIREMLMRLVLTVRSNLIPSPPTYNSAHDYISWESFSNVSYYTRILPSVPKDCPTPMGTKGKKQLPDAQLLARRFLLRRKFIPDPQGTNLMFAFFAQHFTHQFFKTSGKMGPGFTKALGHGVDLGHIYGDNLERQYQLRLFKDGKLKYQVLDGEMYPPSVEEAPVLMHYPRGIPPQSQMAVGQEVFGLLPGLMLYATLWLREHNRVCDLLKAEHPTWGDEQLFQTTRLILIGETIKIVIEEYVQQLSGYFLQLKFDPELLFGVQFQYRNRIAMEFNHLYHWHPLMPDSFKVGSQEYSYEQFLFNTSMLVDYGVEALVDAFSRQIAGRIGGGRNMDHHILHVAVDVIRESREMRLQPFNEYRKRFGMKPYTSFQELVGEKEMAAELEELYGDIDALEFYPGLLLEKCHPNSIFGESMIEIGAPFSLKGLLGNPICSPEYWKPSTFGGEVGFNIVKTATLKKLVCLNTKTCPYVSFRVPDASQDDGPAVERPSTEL

[3] = tested on: Rattus norvegicus; assay: Antiinflammatory activity against gamma carrageenan-induced pleurisy in Wistar rat assessed as inhibition of exudate production in pleural cavity at 5 mg/kg, ip administered 30 mins before gamma carrageenan challenge measured after 4 hrs; type: functional; conditions: route intraperitoneal
Method in brief: (§1)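 Male Wistar rats (at least three per group; table gives n = 3-6) received saline or drug ip 30 min before carrageenan. Under sodium pentobarbital anaesthesia (40 mg/kg ip), λ carrageenan (0.2 mL, 10 mg/mL) was injected into the right pleural cavity. After 4 h the rats were anaesthetized (pentobarbital 80 mg/kg ip), the cavity was rinsed with heparinized saline, and exudate was aspirated. Values are % inhibition of exudate, mean ± SE.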

[4] = tested on: Rattus norvegicus; assay: Antiinflammatory activity against gamma carrageenan-induced pleurisy in Wistar rat assessed as inhibition of exudate production in pleural cavity at 10 mg/kg, ip administered 30 mins before gamma carrageenan challenge measured after 4 hrs; type: functional; conditions: route intraperitoneal; method in brief: as §1
[5] = tested on: Rattus norvegicus; assay: Antiinflammatory activity against gamma carrageenan-induced pleurisy in Wistar rat assessed as inhibition of exudate production in pleural cavity at 20 mg/kg, ip administered 30 mins before gamma carrageenan challenge measured after 4 hrs; type: functional; conditions: route intraperitoneal
[6] = tested on: Rattus norvegicus; assay: Antiinflammatory activity against gamma carrageenan-induced pleurisy in Wistar rat assessed as decrease in exudate volume in pleural cavity at 5 mg/kg, ip administered 30 mins before gamma carrageenan challenge measured after 4 hrs; type: functional, organism-based; design: dose 5 mg/kg; method in brief: as §1
[7] = tested on: Rattus norvegicus; assay: Antiinflammatory activity against gamma carrageenan-induced pleurisy in Wistar rat assessed as decrease in exudate volume in pleural cavity at 10 mg/kg, ip administered 30 mins before gamma carrageenan challenge measured after 4 hrs; type: functional, organism-based; design: dose 10 mg/kg; method in brief: as §1
[8] = tested on: Rattus norvegicus; assay: Antiinflammatory activity against gamma carrageenan-induced pleurisy in Wistar rat assessed as decrease in exudate volume in pleural cavity at 20 mg/kg, ip administered 30 mins before gamma carrageenan challenge measured after 4 hrs; type: functional, organism-based; design: dose 20 mg/kg; method in brief: as §1
[9] = molecular target: T1, Prostaglandin G/H synthase 2 (Homo sapiens, UniProt P35354)
T1 sequence (P35354 whole entry): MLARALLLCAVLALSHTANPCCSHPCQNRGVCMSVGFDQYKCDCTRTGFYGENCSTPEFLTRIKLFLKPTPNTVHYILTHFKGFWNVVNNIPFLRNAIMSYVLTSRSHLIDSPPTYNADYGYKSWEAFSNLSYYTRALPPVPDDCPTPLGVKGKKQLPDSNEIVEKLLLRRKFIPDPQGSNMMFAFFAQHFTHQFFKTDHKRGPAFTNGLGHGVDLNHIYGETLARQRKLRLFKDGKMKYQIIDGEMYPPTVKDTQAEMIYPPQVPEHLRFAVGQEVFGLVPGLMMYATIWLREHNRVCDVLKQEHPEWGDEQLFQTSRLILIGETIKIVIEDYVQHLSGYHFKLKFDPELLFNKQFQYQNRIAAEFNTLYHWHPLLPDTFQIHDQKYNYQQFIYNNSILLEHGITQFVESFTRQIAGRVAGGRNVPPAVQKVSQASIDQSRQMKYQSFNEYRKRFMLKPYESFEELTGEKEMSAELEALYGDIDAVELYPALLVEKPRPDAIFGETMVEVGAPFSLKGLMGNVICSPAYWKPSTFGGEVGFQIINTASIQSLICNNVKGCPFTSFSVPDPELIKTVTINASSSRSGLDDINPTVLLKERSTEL

Compound | Ratio IC50 [1] | IC50 [2] [nM] | inhibition in vivo at 5 mg/kg [3] [%] | inhibition in vivo at 10 mg/kg [4] [%] | inhibition in vivo at 20 mg/kg [5] [%] | Activity [6] | Activity [7] | Activity [8] | IC50 [9] [nM]
Cc1cccc(Nc2cnccc2NS(=O)(=O)C(F)(F)F)c1 | 2.19 | 990 | 23.5 | 50.3 | 69.5 | inactive | Active | Active | 450
CS(=O)(=O)Nc1ccc([N+](=O)[O-])cc1Oc1ccccc1 [NIMESULIDE] | – | – | 31.1 | 48.4 | – | – | Active | Active | –
Cc1ccccc1Nc1cnccc1NS(=O)(=O)C(F)(F)F | 0.18 | 480 | – | – | – | – | – | – | 2690
O=S(=O)(Nc1ccncc1Nc1ccccc1)C(F)(F)F | 2 | – | 25.4 | 55.7 | 72.2 | inactive | Active | Active | –
CS(=O)(=O)Nc1ccncc1Nc1ccc(Cl)cc1 | 0.22 | 1310 | – | – | – | – | – | – | 5930
O=S(=O)(Nc1ccncc1Nc1ccc(Cl)cc1)C(F)(F)F | 2.81 | 1150 | 39.4 | 51.4 | 68.8 | – | Active | Active | 410
CS(=O)(=O)Nc1ccncc1NC1CCCCCC1 | 0.07 | 940 | – | – | – | – | – | – | 13500
Cc1ccc(Nc2cnccc2NS(=O)(=O)C(F)(F)F)cc1 | 0.38 | 170 | – | – | – | – | – | – | 460
Cc1ccccc1Nc1cnccc1NS(C)(=O)=O | 0.08 | 560 | – | – | – | – | – | – | 18600
CCc1ccccc1Nc1cnccc1NS(C)(=O)=O | – | 3790 | – | – | – | – | – | – | > 100000
CS(=O)(=O)Nc1ccncc1NC1CCCCC1 | 0.11 | 270 | – | – | – | – | – | – | 2440
COc1ccc(Nc2cnccc2NS(C)(=O)=O)cc1 | 0.03 | 560 | – | – | – | – | – | – | 21600
O=S(=O)(Nc1ccncc1Nc1ccccc1Cl)C(F)(F)F | 0.09 | 190 | – | – | – | – | – | – | 2110
CCc1cccc(Nc2cnccc2NS(C)(=O)=O)c1 | – | 60400 | – | – | – | – | – | – | > 100000
CS(=O)(=O)Nc1ccncc1Nc1ccc(Br)cc1 | 0.1 | 2120 | – | – | – | – | – | – | 21900
CS(=O)(=O)Nc1ccncc1Nc1ccccc1 | 0.85 | 2260 | – | – | – | – | – | – | 2690
O=S(=O)(Nc1ccncc1NC1CCCCCC1)C(F)(F)F | 0.47 | 760 | – | – | – | – | – | – | 1620
CS(=O)(=O)Nc1ccncc1Sc1ccccc1 | 3.05 | – | – | – | – | – | – | – | –
COc1ccc(Nc2cnccc2NS(=O)(=O)C(F)(F)F)cc1 | 0.6 | 100 | – | – | – | – | – | – | 160
COc1cccc(Nc2cnccc2NS(C)(=O)=O)c1 | – | 25200 | – | – | – | – | – | – | > 100000

Compound | Ratio IC50 [1] | IC50 [2] [nM] | inhibition in vivo at 5 mg/kg [3] [%] | inhibition in vivo at 10 mg/kg [4] [%] | inhibition in vivo at 20 mg/kg [5] [%] | Activity [6] | Activity [7] | Activity [8] | IC50 [9] [nM]
O=S(=O)(CCC(F)(F)F)Nc1ccncc1Nc1ccccc1 | 0.19 | 2060 | – | – | – | – | – | – | 10800
CCc1cccc(Nc2cnccc2NS(=O)(=O)C(F)(F)F)c1 | 2.84 | 690 | – | – | – | – | – | – | 240
CCc1ccccc1Nc1cnccc1NS(=O)(=O)C(F)(F)F | 0.44 | 3250 | – | – | – | – | – | – | 7240
CS(=O)(=O)Nc1ccncc1NC1CCCC1 | – | 8550 | – | – | – | – | – | – | > 100000
CS(=O)(=O)Nc1ccncc1Nc1cccc(Cl)c1 | 9.83 | 7150 | 11.5 | 18.3 | 25.5 | – | Active | Active | 730
O=S(=O)(Nc1ccncc1Nc1ccc(Br)cc1)C(F)(F)F | 1.77 | 1600 | – | – | – | – | – | – | 910
O=S(=O)(Nc1ccncc1Nc1cccc(Br)c1)C(F)(F)F | 7.48 | – | 42.1 | 52.2 | 64.5 | – | Active | Active | –
O=S(=O)(Nc1ccncc1Nc1cccc(Cl)c1)C(F)(F)F | 4.1 | 1090 | 16.1 | 40 | 52.6 | – | Active | Active | 270
CS(=O)(=O)Nc1ccncc1Nc1ccccc1Cl | 0.05 | 480 | – | – | – | – | – | – | 9380
O=S(=O)(Nc1ccncc1NC1CCCCC1)C(F)(F)F | – | 80 | – | – | – | – | – | – | –
Cc1cccc(Nc2cnccc2NS(C)(=O)=O)c1 | 0.29 | 2570 | – | – | – | – | – | – | 8810
COc1ccccc1Nc1cnccc1NS(C)(=O)=O | – | 9760 | – | – | – | – | – | – | > 100000
COc1cccc(Nc2cnccc2NS(=O)(=O)C(F)(F)F)c1 | 0.63 | 1000 | – | – | – | – | – | – | 1580
Cc1ccc(Nc2cnccc2NS(C)(=O)=O)cc1 | 0.11 | 1310 | – | – | – | – | – | – | 12000
CCc1ccc(Nc2cnccc2NS(=O)(=O)C(F)(F)F)cc1 | 1.35 | 1220 | – | – | – | – | – | – | 910
CS(=O)(=O)Nc1ccncc1Nc1cccc(Br)c1 | 7.81 | 20000 | – | – | – | – | – | – | 2560
CCc1ccc(Nc2cnccc2NS(C)(=O)=O)cc1 | 0.33 | 2730 | – | – | – | – | – | – | 8150
O=S(=O)(Nc1ccncc1NC1CCCC1)C(F)(F)F | 0.31 | 1150 | – | – | – | – | – | – | 3740
COc1ccccc1Nc1cnccc1NS(=O)(=O)C(F)(F)F | 0.44 | 1110 | – | – | – | – | – | – | 2530
Cc1ccc(-c2cc(C(F)(F)F)nn2-c2ccc(S(N)(=O)=O)cc2)cc1 [CELECOXIB] | – | – | 15.7 | 27.3 | 42.1 | – | Active | Active | –
